Data taken from ChEMBL document CHEMBL4715754, “Slowing down fat digestion and absorption by an oxadiazolone inhibitor targeting selectively gastric lipolysis” (2016).

Columns and labels:
[1] = target: T1, Pancreatic lipase-related protein 2 (Cavia porcellus) (UniProt P81139); assay: Inhibition of recombinant guinea pig PL-RP2 expressed in Aspergillus oryzae at 4:1 molar excess compound concentration preincubated for 30 mins at 25 degreeC relative to control
T1 sequence (whole entry): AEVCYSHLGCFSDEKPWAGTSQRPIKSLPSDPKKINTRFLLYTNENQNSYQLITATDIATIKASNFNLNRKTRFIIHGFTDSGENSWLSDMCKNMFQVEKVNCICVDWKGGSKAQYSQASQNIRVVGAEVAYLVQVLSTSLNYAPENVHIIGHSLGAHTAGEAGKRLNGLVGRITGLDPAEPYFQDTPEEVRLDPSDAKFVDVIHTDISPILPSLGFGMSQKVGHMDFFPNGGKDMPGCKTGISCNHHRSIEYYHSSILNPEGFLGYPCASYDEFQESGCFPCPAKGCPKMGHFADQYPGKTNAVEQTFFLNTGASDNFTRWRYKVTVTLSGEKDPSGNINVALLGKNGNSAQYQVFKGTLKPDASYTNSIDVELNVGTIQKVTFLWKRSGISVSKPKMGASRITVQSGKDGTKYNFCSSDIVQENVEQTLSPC

[2] = target: T2, Pancreatic triacylglycerol lipase (Sus scrofa) (UniProt P00591); assay: Inhibition of porcine pancreatic lipase at 4.1 mg/ml under duodenal phase at pH 6.5 using liquid test meal measured after 30 to 90 mins relative to control; conditions: time 30-90 min
T2 sequence (whole entry): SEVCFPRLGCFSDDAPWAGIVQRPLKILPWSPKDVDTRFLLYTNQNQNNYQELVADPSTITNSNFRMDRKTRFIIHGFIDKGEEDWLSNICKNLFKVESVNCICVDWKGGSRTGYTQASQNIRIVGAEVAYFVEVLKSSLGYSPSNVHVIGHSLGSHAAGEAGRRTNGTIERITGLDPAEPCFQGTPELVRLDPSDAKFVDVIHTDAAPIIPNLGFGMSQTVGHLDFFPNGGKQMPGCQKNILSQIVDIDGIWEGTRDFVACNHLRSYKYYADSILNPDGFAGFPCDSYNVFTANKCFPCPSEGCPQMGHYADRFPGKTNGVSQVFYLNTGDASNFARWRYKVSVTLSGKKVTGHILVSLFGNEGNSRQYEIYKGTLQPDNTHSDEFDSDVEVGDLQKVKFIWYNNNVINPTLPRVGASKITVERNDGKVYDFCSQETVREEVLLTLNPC

[3] = target: T2, Pancreatic triacylglycerol lipase (Sus scrofa); assay: Inhibition of porcine pancreatic lipase assessed as lipolysis level at 4.1 mg/ml under duodenal phase at pH 6.5 using solid test meal measured at 90 mins (reference value: 45.4 +/- 1.4 %); design: scale not given: the % may be the effect or the level left
[4] = target: T2, Pancreatic triacylglycerol lipase (Sus scrofa); assay: Inhibition of porcine pancreatic lipase assessed as lipolysis level at 4.1 mg/ml under duodenal phase at pH 6.5 using liquid test meal measured at 90 mins (reference value: 63.6 +/- 2.6 %); design: scale not given: the % may be the effect or the level left
[5] = species: Homo sapiens; assay: Inhibition of human pancreatic carboxylesterase at 20:1 molar excess compound concentration preincubated for 30 mins at 25 degreeC relative to control
Method in brief: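 hCEH (1 mg/mL in 10 mM MES pH 6.5, 150 mM NaCl) pre-incubated 30 min at 25 °C with inhibitor from DMSO stock at various molar excesses, no substrate. Residual activity by pH-stat on tributyrin emulsion at 37 °C in 1 mM Tris-HCl pH 8.0, 100 mM NaCl, 5 mM CaCl2, 1 mM NaTDC. Relative to DMSO-only control; at least triplicate.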

[6] = target: T1, Pancreatic lipase-related protein 2 (Cavia porcellus); assay: Inhibition of recombinant guinea pig PL-RP2 expressed in Aspergillus oryzae at 20:1 molar excess compound concentration preincubated for 30 mins at 25 degreeC relative to control
[7] = target: T3, Gastric triacylglycerol lipase (Canis lupus familiaris) (UniProt P80035); assay: Inhibition of recombinant dog gastric lipase assessed as lipolysis level at 4.1 mg/ml under gastric phase at pH 5.5 using solid test meal measured up to 30 mins (reference value: 13 +/- 1.2 %); design: scale not given: the % may be the effect or the level left; conditions: time min <=30
T3 sequence (whole entry): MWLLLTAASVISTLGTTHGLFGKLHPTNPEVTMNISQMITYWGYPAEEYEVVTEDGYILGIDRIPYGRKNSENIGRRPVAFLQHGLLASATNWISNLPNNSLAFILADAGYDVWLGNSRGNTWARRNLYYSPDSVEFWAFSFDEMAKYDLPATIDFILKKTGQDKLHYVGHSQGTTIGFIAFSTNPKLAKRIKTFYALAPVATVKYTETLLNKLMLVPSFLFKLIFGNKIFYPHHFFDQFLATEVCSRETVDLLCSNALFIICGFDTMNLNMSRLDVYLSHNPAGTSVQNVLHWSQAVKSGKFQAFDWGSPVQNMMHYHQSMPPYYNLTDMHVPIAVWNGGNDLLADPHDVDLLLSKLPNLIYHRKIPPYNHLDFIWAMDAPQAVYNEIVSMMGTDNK
Method in brief: (§1)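 Gastric phase: 15 mL liquid or solid test meal (506 mg TAG) premixed with 734 µL of 4.1 mg/mL DMSO stock (2.94 mg, 7.262 µmol), then DGL to 17 µg/mL final, pH 5.5, 37 °C, stirred. Samples at 1, 15, 29 min; residual DGL activity by pH-stat; lipolysis level from TLC-FID of lipid extracts. DMSO-only controls; n = 3.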

[8] = target: T3, Gastric triacylglycerol lipase (Canis lupus familiaris); assay: Inhibition of recombinant dog gastric lipase at 4.1 mg/ml under gastric phase at pH 5.5 using liquid test meal measured up to 30 mins relative to control; conditions: time min <=30; method in brief: as §1
[9] = target: T3, Gastric triacylglycerol lipase (Canis lupus familiaris); assay: Inhibition of recombinant dog gastric lipase assessed as lipolysis level at 4.1 mg/ml under gastric phase at pH 5.5 using liquid test meal measured up to 30 mins (reference value: 22.3 +/- 1.4 %); design: scale not given: the % may be the effect or the level left; conditions: time min <=30; method in brief: as §1
[10] = target: T1, Pancreatic lipase-related protein 2 (Cavia porcellus); assay: Inhibition of recombinant guinea pig PL-RP2 expressed in Aspergillus oryzae preincubated for 30 mins at 25 degreeC
[11] = target: T3, Gastric triacylglycerol lipase (Canis lupus familiaris); assay: Inhibition of recombinant dog gastric lipase assessed as lipolysis level at 4.9 mg/ml under gastric phase at pH 5.5 using solid test meal measured up to 30 mins (reference value: 13 +/- 1.2 %); design: scale not given: the % may be the effect or the level left; conditions: time min <=30
Method in brief: (§2)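 In vitro two-phase digestion at 37 °C, 1,000 rpm: 15 mL liquid or solid test meal (506 mg TAG) was premixed with 7.262 µmol inhibitor in DMSO (DMSO-only control). Gastric phase: DGL 17 µg/mL final, pH 5.5. Duodenal phase from 30 min: pancreatic extract plus bovine bile added (PPL 250 µg/mL, bile salts 4.0 mM), pH 6.25. Lipids in samples were quantified by TLC-FID; LL% is (MAG+FFA) relative to 3×initial TAG; n = 3.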

[12] = target: T2, Pancreatic triacylglycerol lipase (Sus scrofa); conditions: dose 4.9 mg/ml, time 30-90 min
[13] = target: T3, Gastric triacylglycerol lipase (Canis lupus familiaris); assay: Inhibition of recombinant dog gastric lipase assessed as lipolysis level at 4.9 mg/ml under gastric phase at pH 5.5 using liquid test meal measured up to 30 mins (reference value: 22.3 +/- 1.4 %); design: scale not given: the % may be the effect or the level left; conditions: time min <=30; method in brief: as §2
[14] = target: T2, Pancreatic triacylglycerol lipase (Sus scrofa); conditions: dose 4.9 mg/ml, time 30-90 min; remark: listed apart in the source

O=c1oc(OCCOCc2ccccc2)nn1-c1cccc(Oc2ccccc2)c1
inhibition [1]: 60.6%
inhibition [2]: 5.6%
Activity [3]: 33.7%
Activity [4]: 55.3%
inhibition [5]: 71.5%
inhibition [6]: 62.1%
Activity [7]: 3.1%
inhibition [8]: 100%
Activity [9]: 4.5%
XI50 [10]: 0.64 molar excess

CCCCCCCCCCC[C@@H](C[C@@H]1OC(=O)[C@H]1CCCCCC)OC(=O)[C@@H](CC(C)C)NC=O
Activity [11]: 2.1%
inhibition [12]: 100%
Activity [13]: 0%
inhibition [14]: 86.6%
